The source of these data is ChEMBL document CHEMBL1148199, “Synthesis, conformational analysis, and cytotoxicity of new analogues of the natural cyclodepsipeptide jaspamide” (J Nat Prod, 2004).

Each structure is given as a SMILES string. ≈ marks a conversion by molar mass, not a printed value. Calls of active or inactive are those of the source. No cut-off for these calls is given here.

For assay [1], the system named is A10. The experiment in a line: Effect on cell morphology in rat A10 cells assessed as actin aggregation at 23 nM by immunofluorescence assay. Type of assay: functional, cell-based. Put shortly:
(§1)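 A-10 rat aortic smooth muscle cells were grown to near-confluency on glass coverslips and treated for 24 h. Microfilaments were stained with monoclonal anti-β-actin followed by fluorescein-conjugated anti-mouse IgG. Actin aggregation was scored by immunofluorescence microscopy. Microtubules were stained in parallel samples with anti-β-tubulin and the same secondary antibody.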

The test system of assay [2] is A10. As to the kind of experiment: Effect on cell morphology in rat A10 cells assessed as actin aggregation at 0.85 nM by immunofluorescence assay. Format: functional, cell-based. Summed up:
as §1

Assay [3] in a line: Antiproliferative activity against multidrug-resistant human NCI/ADR cells expressing p-glycoprotein after 48 hrs by SRB assay. Format: functional, cell-based. The note with it: NCI/ADR-RES. Summed up:
(§2)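 Human cell lines (T24 bladder carcinoma, MCF-7, NCI/ADR) kept in RPMI-1640 with 10% FBS and 50 μg/mL gentamycin at 37 °C, 5% CO2. Plated at ~15% confluency and left 24 h to attach. Treated in triplicate with varying concentrations for 48 h. Survival measured by sulforhodamine B binding as % of control cultures. IC50 is the concentration giving 50% inhibition of proliferation.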
(In general: Sulforhodamine B stains cellular protein and so reports cell mass.)

The test system of assay [4] is A10. The experiment in a line: Antiproliferative activity against rat A10 cells after 48 hrs by SRB assay. Type of assay: cell-based. The note with it: A10, 48 h. Put shortly:
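A-10 rat aortic smooth muscle cells kept in α-MEM with 10% FBS and 50 μg/mL gentamycin at 37 °C, 5% CO2. Seeded at ~15% confluency, 24 h recovery, then triplicate 48 h exposure to a concentration series. SRB binding read against control cultures. IC50 is the concentration causing 50% inhibition of proliferation.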

The test system of assay [5] is A10. As to the kind of experiment: Effect on cell morphology in rat A10 cells assessed as microfilaments depolymerization by immunofluorescence assay. Format: functional, cell-based. Summed up: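 A-10 rat smooth muscle cells grown to near-confluency on glass coverslips and exposed to compounds at micromolar amounts for 24 h. Jaspamide served as positive control. Microfilaments stained with monoclonal anti-β-actin, then fluorescein-conjugated anti-mouse IgG. Read-out: actin aggregation and cellular aberrations such as binucleated cells.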

The subject of another assay is T-24. The experiment in a line: Antiproliferative activity against human T24 cells after 48 hrs by SRB assay. Type of assay: functional, cell-based. The note with it: T-24, 48 h. Summed up:
as §2

For assay [6], the system named is A10. The experiment in a line: Effect on cell morphology in rat A10 cells assessed microtubule depolymerization by immunofluorescence assay. Format: functional, cell-based. Summed up:
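Near-confluent A-10 cells on glass coverslips treated with compounds at micromolar amounts for 24 h. Microtubules immunostained with monoclonal anti-β-tubulin followed by fluorescein-conjugated anti-mouse IgG and examined for changes in the microtubule network.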

The test system of the next assay is MCF7. The experiment in a line: Antiproliferative activity against human MCF7 cells after 48 hrs by SRB assay. The note with it: MCF7, 48 h.

For `C/C1=C\[C@H](C)C[C@H](C)OC(=O)C[C@H](c2ccc(O)cc2)NC(=O)[C@@H](Cc2c(Br)[nH]c3ccccc23)N(C)C(=O)[C@H](C)NC(=O)[C@@H](C)C1`, the outcome in the assay with A10 [1] and in the assay on A10 [2] was Active.

For the compound `CC(C)[C@@H]1NC(=O)[C@@H](Cc2c[nH]c3ccccc23)NC(=O)[C@H](C)NC(=O)CCCCCNC1=O`, the IC50 (usually the concentration needed to halve the response being measured) is 12.5 µg/mL (≈ 26.6 µM) in assay [3], 2 µg/mL (≈ 4.26 µM) with A10 [4], 10.3 µg/mL (≈ 21.9 µM) in the assay with T-24 and 1.8 µg/mL (≈ 3.83 µM) in the assay with MCF7. Also, the outcome in the assay with A10 [5] and in the assay with A10 [6] was inactive.

`CC(C)[C@@H]1NC(=O)[C@@H](Cc2c[nH]c3ccccc23)NC(=O)[C@H](C)NC(=O)CCCCCCCNC1=O`: the IC50 (in assay [3]; in the assay on A10 [4]; with T-24; in the assay on MCF7) was greater than 100 µg/mL each time. The outcome in the assay with A10 [5] and in the assay with A10 [6] was inactive.

As for `CC(C)[C@@H]1NC(=O)[C@@H](Cc2c[nH]c3ccccc23)NC(=O)[C@H](C)NC(=O)CCNC(=O)CCCCNC1=O`, the IC50 in assay [3] is 24 µg/mL (≈ 45.6 µM); in the assay with A10 [4] it was 4.3 µg/mL (≈ 8.17 µM); in the assay on T-24 it was 19 µg/mL (≈ 36.1 µM); with MCF7, 3 µg/mL (≈ 5.7 µM). The outcome in the assay on A10 [5] and with A10 [6] was inactive.
